ChEMBL document CHEMBL1138564, “Microwave-induced synthesis and anti-microbial activities of 7,10,11,12-tetrahydrobenzo[c]acridin-8(9H)-one derivatives” (2009)
Converted amounts (≈) assume the structure as drawn. The source made the active and inactive calls. The calls are words filed in the database; no cut-off is given here.

Tests used:
Escherichia coli [1] = assay: Antimicrobial activity against Escherichia coli NCIM 2065 at 1000 ug/disk after 24 hrs by disk diffusion method; assay type: functional; conditions: NCIM 2065, 24 h, read-out: DIZ
In short: (§1)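 Disc diffusion on Mueller–Hinton agar. 100 µl of bacterial suspension at 10⁸ CFU/ml is spread on the plate. Discs carry test compounds at two loadings, dissolved in DMSO; DMSO alone serves as negative control. Ofloxacin disc is the positive reference. Plates are incubated at 37 °C for 24 h, and the inhibition zone diameter is measured.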

Escherichia coli [2] = assay: Antimicrobial activity against Escherichia coli NCIM 2065 at 500 ug/disk after 24 hrs by disk diffusion method; assay type: functional; conditions: NCIM 2065, 24 h, read-out: DIZ; in short: as §1
Bacillus subtilis [3] = assay: Antimicrobial activity against Bacillus subtilis NCIM 2063 at 500 ug/disk after 24 hrs by disk diffusion method; assay type: functional; conditions: NCIM 2063, 24 h, read-out: DIZ; in short: as §1
Bacillus subtilis [4] = assay: Antimicrobial activity against Bacillus subtilis NCIM 2063 at 1000 ug/disk after 24 hrs by disk diffusion method; assay type: functional; conditions: NCIM 2063, 24 h, read-out: DIZ; in short: as §1
Bacillus cereus = assay: Antimicrobial activity against Bacillus cereus NCIM 2155 at 1000 ug/disk after 24 hrs by disk diffusion method; assay type: functional; conditions: NCIM 2155, 24 h, read-out: DIZ; in short: as §1
Aliivibrio fischeri [5] = assay: Antimicrobial activity against Vibrio fischeri NCIM 2154 at 500 ug/disk after 24 hrs by disk diffusion method; assay type: functional; conditions: NCIM 2154, 24 h, read-out: DIZ
In short: (§2)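 Disc diffusion. 100 µl of bacterial suspension at 10⁸ CFU/ml was spread on Mueller–Hinton agar. Discs loaded with test compound dissolved in DMSO were placed on the lawn, with a DMSO-only disc as negative control. Plates were incubated at 37 °C for 24 h, and the inhibition zone diameter was measured.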

[6] = system: Rhodococcus corynebacterioides; assay: Antimicrobial activity against Corynebacterium rubrum NCIM 2252 at 500 ug/disk after 24 hrs by disk diffusion method; assay type: functional; conditions: Rhodococcoides corynebacterioides, NCIM 2252, 24 h; read-out: DIZ; in short: as §1
Salmonella typhimurium = assay: Antimicrobial activity against Salmonella Typhimurium NCIM 2501 at 1000 ug/disk after 24 hrs by disk diffusion method; assay type: functional, Salmonella enterica subsp. enterica serovar Typhimurium; conditions: Salmonella enterica, NCIM 2501, 24 h; read-out: DIZ; in short: as §2
[7] = system: Rhodococcus corynebacterioides; assay: Antimicrobial activity against Corynebacterium rubrum NCIM 2252 at 1000 ug/disk after 24 hrs by disk diffusion method; assay type: functional; conditions: Rhodococcoides corynebacterioides, NCIM 2252, 24 h; read-out: DIZ; in short: as §1
Staphylococcus = assay: Antimicrobial activity against Staphylococcus albus NCIM 2178 at 500 ug/disk after 24 hrs by disk diffusion method; assay type: functional; conditions: NCIM 2178, 24 h, read-out: DIZ; in short: as §2
Proteus vulgaris [8] = assay: Antimicrobial activity against Proteus vulgaris NCIM 2027 at 500 ug/disk after 24 hrs by disk diffusion method; assay type: functional; conditions: NCIM 2027, 24 h, read-out: DIZ; in short: as §1
Proteus vulgaris [9] = assay: Antimicrobial activity against Proteus vulgaris NCIM 2027 at 1000 ug/disk after 24 hrs by disk diffusion method; assay type: functional; conditions: NCIM 2027, 24 h, read-out: DIZ; in short: as §1
Aspergillus flavus [10] = assay: Antimicrobial activity against Aspergillus flavus NCIM 902 at 1000 ug/disk after 72 hrs by disk diffusion method; assay type: functional; conditions: NCIM 902, 72 h, read-out: DIZ
In short: (§3)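 Disc diffusion on Sabouraud's dextrose agar. 100 µl of fungal suspension at 10⁶ CFU/ml is spread on the plate. Discs carry test compounds at two loadings in DMSO; DMSO alone is the negative control. Clotrimazole disc is the positive reference. Plates are incubated at 27 °C for 72 h, and the zone of inhibition diameter is measured.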

Rhodotorula mucilaginosa [11] = assay: Antimicrobial activity against Rhodotorula rubra NCIM 3174 at 500 ug/disk after 72 hrs by disk diffusion method; assay type: functional; conditions: NCIM 3174, 72 h, read-out: DIZ
In short: (§4)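 Fungal disc diffusion. 100 µl of suspension at 10⁶ CFU/ml was spread on Sabouraud's dextrose agar. Discs carrying test compound in DMSO were applied, with a DMSO-only disc as negative control. Plates were incubated at 27 °C for 72 h, and the zone of inhibition diameter was measured.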

Rhodotorula mucilaginosa [12] = assay: Antimicrobial activity against Rhodotorula rubra NCIM 3174 at 1000 ug/disk after 72 hrs by disk diffusion method; assay type: functional; conditions: NCIM 3174, 72 h, read-out: DIZ; in short: as §4
Aspergillus fumigatus [13] = assay: Antimicrobial activity against Aspergillus fumigatus NCIM 902 at 500 ug/disk after 72 hrs by disk diffusion method; assay type: functional; in short: as §3
Aspergillus fumigatus [14] = assay: Antimicrobial activity against Aspergillus fumigatus NCIM 902 at 1000 ug/disk after 72 hrs by disk diffusion method; assay type: functional; in short: as §3
Aspergillus parasiticus [15] = assay: Antimicrobial activity against Aspergillus parasiticus NCIM 904 at 500 ug/disk after 72 hrs by disk diffusion method; assay type: functional; conditions: NCIM 904, 72 h, read-out: DIZ; in short: as §3
Penicillium chrysogenum [16] = assay: Antimicrobial activity against Penicillium chrysogenum NCIM 707 at 500 ug/disk after 72 hrs by disk diffusion method; assay type: functional; in short: as §3
Penicillium chrysogenum [17] = assay: Antimicrobial activity against Penicillium chrysogenum NCIM 707 at 1000 ug/disk after 72 hrs by disk diffusion method; assay type: functional; conditions: NCIM 707, 72 h, read-out: DIZ; in short: as §3
Klebsiella aerogenes [18] = assay: Antimicrobial activity against Klebsiella aerogenes NCIM 2239 at 1000 ug/disk after 24 hrs by disk diffusion method; assay type: functional; conditions: NCIM 2239, 24 h, read-out: DIZ; in short: as §1
Klebsiella aerogenes [19] = assay: Antimicrobial activity against Klebsiella aerogenes NCIM 2239 at 500 ug/disk after 24 hrs by disk diffusion method; assay type: functional; in short: as §1
Pseudomonas aeruginosa = assay: Antimicrobial activity against Pseudomonas aeruginosa NCIM 2200 at 500 ug/disk after 24 hrs by disk diffusion method; assay type: functional; conditions: NCIM 2200, 24 h, read-out: DIZ; in short: as §2
Aspergillus flavus [20] = assay: Antimicrobial activity against Aspergillus flavus NCIM 902 after 72 hrs by serial dilution method; assay type: functional; conditions: NCIM 535, 72 h, in the assay text read “NCIM 535” for “NCIM 902”
In short: (§5)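 MIC by broth dilution in Sabouraud's dextrose broth, only for fungi sensitive in disc diffusion. Two-fold serial dilutions of compounds are made in 1 ml broth per tube, range 3.9 to 1000. Inoculated tubes are incubated at 27 °C for 72 h.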

Rhodotorula mucilaginosa [21] = assay: Antimicrobial activity against Rhodotorula rubra NCIM 3174 after 72 hrs by serial dilution method; assay type: functional; conditions: NCIM 3174, 72 h
In short: (§6)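 MIC by broth dilution in Sabouraud's dextrose broth, run only on fungi found sensitive in the disc assay. Twofold serial dilutions were made in 1 ml broth per tube, covering 3.9 to 1000. Inoculated tubes were incubated at 27 °C for 72 h.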

Aspergillus parasiticus [22] = assay: Antimicrobial activity against Aspergillus parasiticus NCIM 904 after 72 hrs by serial dilution method; assay type: functional; conditions: NCIM 904, 72 h; in short: as §5
Trichoderma viride [23] = assay: Antimicrobial activity against Trichoderma viride NCIM 1195 after 72 hrs by serial dilution method; assay type: functional; conditions: NCIM 1195, 72 h; in short: as §6
Trichoderma viride [24] = assay: Antimicrobial activity against Trichoderma viride NCIM 1195 at 500 ug/disk after 72 hrs by disk diffusion method; assay type: functional; in short: as §4
Trichoderma viride [25] = assay: Antimicrobial activity against Trichoderma viride NCIM 1195 at 1000 ug/disk after 72 hrs by disk diffusion method; assay type: functional; conditions: NCIM 1195, 72 h, read-out: DIZ; in short: as §4
Escherichia coli [26] = assay: Antimicrobial activity against Escherichia coli NCIM 2065 after 24 hrs by serial dilution method; assay type: functional; conditions: NCIM 2065, 24 h
In short: (§7)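 Broth dilution MIC in nutrient broth, run only for organisms found sensitive in disc diffusion. Compounds are two-fold serially diluted in 1 ml sterile broth per tube, spanning 3.9 to 1000. Inoculated tubes are incubated at 37 °C for 24 h.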

Bacillus subtilis [27] = assay: Antimicrobial activity against Bacillus subtilis NCIM 2063 after 24 hrs by serial dilution method; assay type: functional; conditions: NCIM 2063, 24 h; in short: as §7
Aliivibrio fischeri [28] = assay: Antimicrobial activity against Vibrio fischeri NCIM 2154 after 24 hrs by serial dilution method; assay type: functional; conditions: NCIM 2154, 24 h

| MIC (Aspergillus flavus [20]) [µg/mL] | SMILES | zone of inhibition at 1000 µg/disc (Escherichia coli [1]) [mm] | zone of inhibition at 500 µg/disc (Escherichia coli [2]) [mm] | zone of inhibition at 500 µg/disc (Bacillus subtilis [3]) [mm] | zone of inhibition at 1000 µg/disc (Bacillus subtilis [4]) [mm] | zone of inhibition at 1000 µg/disc (Bacillus cereus) [mm] | zone of inhibition at 500 µg/disc (Aliivibrio fischeri [5]) [mm] | zone of inhibition at 500 µg/disc [6] [mm] | zone of inhibition at 1000 µg/disc (Salmonella typhimurium) [mm] | zone of inhibition at 1000 µg/disc [7] [mm] | zone of inhibition at 500 µg/disc (Staphylococcus) [mm] | zone of inhibition at 500 µg/disc (Proteus vulgaris [8]) [mm] | zone of inhibition at 1000 µg/disc (Proteus vulgaris [9]) [mm] | zone of inhibition at 1000 µg/disc (Aspergillus flavus [10]) [mm] | zone of inhibition at 500 µg/disc (Rhodotorula mucilaginosa [11]) [mm] | zone of inhibition at 1000 µg/disc (Rhodotorula mucilaginosa [12]) [mm] | zone of inhibition at 500 µg/disc (Aspergillus parasiticus [15]) [mm] | zone of inhibition at 1000 µg/disc (Penicillium chrysogenum [17]) [mm] | zone of inhibition at 1000 µg/disc (Klebsiella aerogenes [18]) [mm] | zone of inhibition at 500 µg/disc (Pseudomonas aeruginosa) [mm] | other results |
| --- | --- | --- | --- | --- | --- | --- | --- | --- | --- | --- | --- | --- | --- | --- | --- | --- | --- | --- | --- | --- | --- |
| 62.5 (≈ 174 µM) | O=C1CCCC2=C1C(c1ccc(Cl)cc1)c1ccc3ccccc3c1N2 (centres undefined) | 8 | 7 | 8 | 12 | 13 | 8 | 7 | 11 | 8 | 8 | 7 | 9 | 10 | 12 | 16 | 10 | 8 | 9 | 7 | zone of inhibition at 500 µg/disc (Aspergillus fumigatus [13]; NCIM 902, 72 h, read-out: DIZ): 8 mm; zone of inhibition at 1000 µg/disc (Aspergillus fumigatus [14]; NCIM 902, 72 h, read-out: DIZ): 10 mm; zone of inhibition at 500 µg/disc (Penicillium chrysogenum [16]; NCIM 707, 72 h, read-out: DIZ): 7 mm; diameter of the inhibition zone (DIZ) (Klebsiella aerogenes [19]): inactive; MIC (Rhodotorula mucilaginosa [21]): 3.9 µg/mL (≈ 10.8 µM); MIC (Aspergillus parasiticus [22]): 31.2 µg/mL (≈ 86.7 µM); MIC (Trichoderma viride [23]): 125 µg/mL (≈ 347 µM); diameter of the inhibition zone (DIZ) (Trichoderma viride [24]): inactive; zone of inhibition at 1000 µg/disc (Trichoderma viride [25]): 8 mm; MIC (Escherichia coli [26]): 62.5 µg/mL (≈ 174 µM); MIC (Bacillus subtilis [27]): 31.2 µg/mL (≈ 86.7 µM); MIC (Aliivibrio fischeri [28]): 62.5 µg/mL (≈ 174 µM) |
| 31.2 (≈ 84.4 µM) | CC1(C)CC(=O)C2=C(C1)Nc1c(ccc3ccccc13)C2c1ccc(O)cc1 (centres undefined) | 12 | 7 | 7 | 10 | 11 | 7 | 7 | 11 | 10 | 7 | 7 | 9 | 12 | 21 | 23 | 12 | 9 | 12 | 7 | diameter of the inhibition zone (DIZ) (Aspergillus fumigatus [13]): inactive; diameter of the inhibition zone (DIZ) (Aspergillus fumigatus [14]): inactive; diameter of the inhibition zone (DIZ) (Penicillium chrysogenum [16]): inactive; zone of inhibition at 500 µg/disc (Klebsiella aerogenes [19]; NCIM 2239, 24 h, read-out: DIZ): 9 mm; MIC (Rhodotorula mucilaginosa [21]): 3.9 µg/mL (≈ 10.6 µM); MIC (Aspergillus parasiticus [22]): 7.8 µg/mL (≈ 21.1 µM); MIC (Trichoderma viride [23]): 31.2 µg/mL (≈ 84.4 µM); zone of inhibition at 500 µg/disc (Trichoderma viride [24]; NCIM 1195, 72 h, read-out: DIZ): 10 mm; zone of inhibition at 1000 µg/disc (Trichoderma viride [25]): 12 mm; MIC (Escherichia coli [26]): 31.2 µg/mL (≈ 84.4 µM); MIC (Bacillus subtilis [27]): 62.5 µg/mL (≈ 169 µM); MIC (Aliivibrio fischeri [28]): 125 µg/mL (≈ 338 µM) |
